Data: ChEMBL document CHEMBL3351892, “Synthesis and structure-activity relationship of non-peptidic antagonists of neuropilin-1 receptor” (Bioorg Med Chem Lett, 2014)

Experiments:
HUVEC [1] = assay: Inhibition of cell proliferation of HUVEC after 72 hrs by crystal violet adhesion based colorimetric assay; format: functional; details: Homo sapiens
Summary of the method: (§1)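 Crystal violet adhesion: HUVEC 3 × 10^3, MDA-MB-231 5 × 10^3 cells/well, treated 72 h at varied concentrations (up to 10 µM); fixed 4% paraformaldehyde 15 min, PBS pH 7.4 wash, 0.04% crystal violet 30 min, solubilized 2% Triton X-100, OD 595 nm. Mean of three independent experiments in triplicate; IC50 from sigmoid dose–response curve.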

MDA-MB-231 [2] = assay: Cytotoxicity against human MDA-MB-231 after 48 hrs by WST1 assay; format: functional, cell-based; details: MDA-MB-231, 48 h
Summary of the method: (§2)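 WST-1 viability: HUVEC seeded 3 × 10^3, MDA-MB-231 5 × 10^3 cells/well; compounds added one day after seeding at varied concentrations (up to 10 µM); after 48 h medium removed, WST-1 added, 1–2 h at 37 °C, OD 490 nm. Mean of three independent experiments, triplicate per concentration; IC50 from sigmoid dose–response fit.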

HUVEC [3] = assay: Cytotoxicity against HUVEC after 48 hrs by WST1 assay; format: functional, cell-based; details: Homo sapiens; summary of the method: as §2
MDA-MB-231 [4] = assay: Inhibition of cell proliferation of human MDA-MB-231 after 72 hrs by crystal violet adhesion based colorimetric assay; format: functional; details: MDA-MB-231, 72 h; summary of the method: as §1
[5] = target: Neuropilin-1 (Homo sapiens) (UniProt O14786); assay: Inhibition of biotinylated VEGFA165 binding to NRP1 (unknown origin) at 10 uM by chemiluminescent assay
Sequence of Neuropilin-1 (Homo sapiens) (O14786 whole entry): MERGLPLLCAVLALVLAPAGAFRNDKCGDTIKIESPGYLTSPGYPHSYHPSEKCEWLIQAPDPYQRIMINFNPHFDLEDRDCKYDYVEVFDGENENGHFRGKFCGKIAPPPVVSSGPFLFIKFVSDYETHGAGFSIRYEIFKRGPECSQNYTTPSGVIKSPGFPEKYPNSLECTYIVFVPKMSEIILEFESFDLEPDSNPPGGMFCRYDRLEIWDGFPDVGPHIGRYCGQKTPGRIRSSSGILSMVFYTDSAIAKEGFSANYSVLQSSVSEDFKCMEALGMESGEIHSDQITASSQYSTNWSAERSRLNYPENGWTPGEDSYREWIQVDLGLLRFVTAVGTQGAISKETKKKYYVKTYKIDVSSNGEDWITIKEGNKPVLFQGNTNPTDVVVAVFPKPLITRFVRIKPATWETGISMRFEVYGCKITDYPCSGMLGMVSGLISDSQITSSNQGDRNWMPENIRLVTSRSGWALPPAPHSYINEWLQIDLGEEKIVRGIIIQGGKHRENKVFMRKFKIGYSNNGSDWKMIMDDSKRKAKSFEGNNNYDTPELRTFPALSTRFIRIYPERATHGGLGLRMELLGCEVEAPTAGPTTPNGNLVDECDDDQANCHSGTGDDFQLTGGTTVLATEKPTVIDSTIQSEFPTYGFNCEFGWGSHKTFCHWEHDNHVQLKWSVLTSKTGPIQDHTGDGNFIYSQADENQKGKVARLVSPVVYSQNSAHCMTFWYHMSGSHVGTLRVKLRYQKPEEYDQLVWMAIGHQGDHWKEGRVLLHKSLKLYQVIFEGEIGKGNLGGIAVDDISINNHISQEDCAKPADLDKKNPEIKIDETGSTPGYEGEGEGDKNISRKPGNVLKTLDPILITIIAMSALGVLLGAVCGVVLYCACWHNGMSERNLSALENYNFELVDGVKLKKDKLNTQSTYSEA
Summary of the method: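 NRP-1 coated overnight at 0.2 µg/mL in PBS, 4 °C; washed PBS/0.5% Tween 20, blocked 0.5% BSA 2 h 37 °C. Compound preincubated 1 h at 37 °C, then biotinylated VEGF-A165 with 4 µg/mL heparin 2 h at 37 °C; chemiluminescent read-out; percent displacement of bound tracer at 10 µM.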

IC50 (MDA-MB-231 [4]) [µM] | inhibition [5] [%] | Compound | IC50 (HUVEC [1]) [µM] | IC50 (MDA-MB-231 [2]) [µM] | IC50 (HUVEC [3]) [µM]
> 10 | – | O=C(NC(=S)Nc1cccc(-c2nc3ccccc3[nH]2)c1)c1ccccc1 | > 10 | > 10 | > 10
> 10 | – | Cc1ccc(-c2nc3ccccc3s2)cc1NC(=S)NC(=O)c1ccc2c(c1)OCO2 | 5 | > 10 | 5
> 10 | – | Cc1ccc(-c2nc3ccccc3[nH]2)cc1NC(=S)NCc1ccc2c(c1)OCO2 | > 10 | > 10 | > 10
– | – | COc1ccc(C(=O)NC(=O)Nc2cccc(-c3nc4ccccc4[nH]3)c2)cc1OC | 8 | – | 8
– | 32 | CCOc1ccc(C(=O)NC(=S)Nc2cc(-c3nc4ccccc4[nH]3)ccc2C)cc1OCC | 6 | – | –
– | 37 | N#Cc1ccc2[nH]c(-c3cccc(NC(=S)NC(=O)c4ccc5c(c4)OCO5)c3)nc2c1 | 6 | – | –
0.5 | 34 | Cc1ccc(-c2nc3ccccc3[nH]2)cc1NC(=S)NC(=O)c1ccc2c(c1)OCCO2 | 0.15 | 0.53 | 0.24
0.5 | 38 | O=C(NC(=S)Nc1cccc(-c2nc3ccccc3[nH]2)c1)c1ccc2c(c1)OCCO2 | < 0.1 | 0.4 | 0.05
> 10 | – | S=C(NCc1ccc2c(c1)OCO2)Nc1cccc(-c2nc3ccccc3[nH]2)c1 | > 10 | > 10 | > 10
– | 14 | CCOc1ccc(C(=O)NC(=S)Nc2cccc(-c3nc4ccccc4[nH]3)c2)cc1OCC | 8 | – | 8
6 | 46 | O=C(NC(=S)Nc1cccc(-c2nc3ccccc3[nH]2)c1)c1ccc2c(c1)OCO2 | 0.3 | 6 | 0.3
10 | – | COc1ccc(C(=O)NC(=S)Nc2cccc(-c3nc4ccccc4[nH]3)c2)cc1OC | 5 | > 10 | 6
> 10 | – | O=C(NC(=S)Nc1cccc(-c2nc3ccccc3s2)c1)c1ccc2c(c1)OCCO2 | 2.6 | > 10 | 2.6
> 10 | – | Cc1ccc(-c2nc3ccccc3[nH]2)cc1NC(=S)NC(=O)c1ccccc1 | > 10 | > 10 | > 10
6 | – | Cc1ccc(-c2nc3ccccc3[nH]2)cc1NC(=S)NC(=O)c1ccc2c(c1)OCO2 | 0.75 | 6 | 1.5
– | – | Cc1ccc(-c2nc3cc(F)ccc3[nH]2)cc1NC(=S)NC(=O)c1ccc2c(c1)OCO2 | > 10 | – | > 10
8 | 14 | O=C(NC(=S)Nc1cccc(-c2nc3ccccc3s2)c1)c1ccc2c(c1)OCO2 | 0.9 | 10 | 1
– | 0 | N#Cc1ccc2[nH]c(-c3cccc(NC(=S)NC(=O)c4ccc5c(c4)OCCO5)c3)nc2c1 | – | > 10 | 1
